Experimental data taken from ChEMBL document CHEMBL2390929, “New nitric oxide donating 1,2,4-triazole/oxime hybrids: synthesis, investigation of anti-inflammatory, ulceroginic liability and antiproliferative activities” (Bioorg Med Chem, 2013).

Tests used:
[1] = test system: HCT-116; assay: Cytotoxicity against human HCT116 cells assessed as cell growth at 10^-5 M after 48 hrs by SRB assay; type: functional; details: HCT-116, 48 h, read-out: Activity
Summary of the method: (§1)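 NCI 60-cell-line primary one-dose screen across nine tumour subpanels. Compound added at a single concentration of 10^-5 M and cultures incubated 48 h. Endpoint was sulforhodamine B protein staining read spectrophotometrically, with growth expressed as percent of untreated control cells.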

[2] = test system: SK-MEL-5; assay: Cytotoxicity against human SK-MEL-5 cells assessed as cell growth at 10^-5 M after 48 hrs by SRB assay; type: functional; details: SK-MEL-5, 48 h, read-out: Activity
Summary of the method: (§2)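 NCI-60 one-dose screen across nine tumour subpanels. Each agent added once at 10^-5 M, cultures incubated 48 h. Endpoint is sulforhodamine B protein staining read spectrophotometrically. Output is percent growth of treated cells relative to untreated controls.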

[3] = test system: UACC-257; assay: Cytotoxicity against human UACC257 cells assessed as cell growth at 10^-5 M after 48 hrs by SRB assay; type: functional; details: UACC-257, 48 h, read-out: Activity; summary of the method: as §2
[4] = Induction of nitric oxide release in phosphate buffer at pH 7.4 at 0.1 mM after 2 hrs by Griess method in presence of 0.5 mM of N-acetylcysteine; type: physicochemical; details: pH 7.4, 2 h, 100 µM
Summary of the method: (§3)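 Compound in DMF diluted to final 10^-4 M in 1:1 50 mM phosphate buffer pH 7.4/MeOH with 5×10^-4 M N-acetylcysteine, 37 °C. Aliquot mixed with Griess reagent, 10 min at room temperature, A546 read. Nitrite quantified against sodium nitrite standards (10–80 nmol/mL); NO expressed as mol/mol. n = 4 reaction mixtures per compound.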

[5] = test system: MDA-MB-435; assay: Cytotoxicity against human MDA-MB-435 cells assessed as cell growth at 10^-5 M after 48 hrs by SRB assay; type: functional; details: MDA-MB-435, 48 h, read-out: Activity; summary of the method: as §1
[6] = test system: A549; assay: Cytotoxicity against human A549 cells assessed as cell growth at 10^-5 M after 48 hrs by SRB assay; type: functional; details: A549, 48 h, read-out: Activity; summary of the method: as §1
[7] = Induction of nitric oxide release in phosphate buffer at pH 7.4 at 0.1 mM after 4 hrs by Griess method in presence of 0.5 mM of N-acetylcysteine; type: physicochemical; details: pH 7.4, 4 h, 100 µM; summary of the method: as §3
[8] = test system: Rattus norvegicus; assay: Antiinflammatory activity in albino rat assessed as inhibition of carrageenan-induced paw edema at 0.28 mmol/kg, po after 1 hr relative to control; type: functional
Summary of the method: (§4)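 Adult male albino rats (120–140 g), four per group, fasted 24 h with water allowed. Test agent suspended in 0.5% w/v aqueous CMC and given orally at 0.28 mmol/kg; controls received CMC alone. After 30 min, 0.1 mL fresh 1% carrageenan in saline was injected subplantar into the right hind paw and saline into the left. Paw thickness was measured by Vernier caliper; % inhibition = [(VR−VL)control − (VR−VL)treated]/(VR−VL)control ×100. Mean ± SEM, one-way ANOVA.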

[9] = test system: LOX IMVI; assay: Cytotoxicity against human LOXIMVI cells assessed as cell growth at 10^-5 M after 48 hrs by SRB assay; type: functional; details: read-out: Activity; summary of the method: as §1
[10] = test system: A498; assay: Cytotoxicity against human A498 cells assessed as cell growth at 10^-5 M after 48 hrs by SRB assay; type: functional; details: A498, 48 h, read-out: Activity; summary of the method: as §1
[11] = test system: OVCAR-3; assay: Cytotoxicity against human OVCAR3 cells assessed as cell growth at 10^-5 M after 48 hrs by SRB assay; type: functional; details: OVCAR-3, 48 h, read-out: Activity; summary of the method: as §1
[12] = test system: NCI-H23; assay: Cytotoxicity against human NCI-H23 cells assessed as cell growth at 10^-5 M after 48 hrs by SRB assay; type: functional; details: NCI-H23, 48 h, read-out: Activity; summary of the method: as §1
[13] = test system: SK-MEL-2; assay: Cytotoxicity against human SK-MEL-2 cells assessed as cell growth at 10^-5 M after 48 hrs by SRB assay; type: functional; details: SK-MEL-2, 48 h, read-out: Activity; summary of the method: as §1
[14] = test system: SF-539; assay: Cytotoxicity against human SF539 cells assessed as cell growth at 10^-5 M after 48 hrs by SRB assay; type: functional; details: SF-539, 48 h, read-out: Activity; summary of the method: as §1
[15] = test system: T47D; assay: Cytotoxicity against human T47D cells assessed as cell growth at 10^-5 M after 48 hrs by SRB assay; type: functional; details: read-out: Activity; summary of the method: as §2
[16] = test system: PC-3; assay: Cytotoxicity against human PC3 cells assessed as cell growth at 10^-5 M after 48 hrs by SRB assay; type: functional; details: PC-3, 48 h, read-out: Activity; summary of the method: as §1
[17] = Induction of nitric oxide release in phosphate buffer at pH 7.4 at 0.1 mM after 1 hr by Griess method in presence of 0.5 mM of N-acetylcysteine; type: physicochemical; details: pH 7.4, 1 h, 100 µM; summary of the method: as §3
[18] = test system: SW-620; assay: Cytotoxicity against human SW620 cells assessed as cell growth at 10^-5 M after 48 hrs by SRB assay; type: functional; details: SW-620, 48 h, read-out: Activity; summary of the method: as §2
[19] = test system: NCI-H226; assay: Cytotoxicity against human NCI-H226 cells assessed as cell growth at 10^-5 M after 48 hrs by SRB assay; type: functional; details: NCI-H226, 48 h, read-out: Activity; summary of the method: as §1
[20] = test system: HOP-92; assay: Cytotoxicity against human HOP92 cells assessed as cell growth at 10^-5 M after 48 hrs by SRB assay; type: functional; details: HOP-92, 48 h, read-out: Activity; summary of the method: as §1
[21] = test system: Hs-578T; assay: Cytotoxicity against human Hs578T cells assessed as cell growth at 10^-5 M after 48 hrs by SRB assay; type: functional; details: read-out: Activity; summary of the method: as §1
[22] = test system: Rattus norvegicus; assay: Gastrointestinal toxicity in albino rat assessed as ulcer index at 0.28 mmol/kg, po (reference value: 0.60 +/- 0.05); type: organism-based; details: in vivo
[23] = Induction of nitric oxide release in phosphate buffer at pH 7.4 at 0.1 mM after 3 hrs by Griess method in presence of 0.5 mM of N-acetylcysteine; type: physicochemical; details: pH 7.4, 3 h, 100 µM; summary of the method: as §3
[24] = test system: KM12; assay: Cytotoxicity against human KM12 cells assessed as cell growth at 10^-5 M after 48 hrs by SRB assay; type: functional; details: KM12, 48 h, read-out: Activity; summary of the method: as §1
[25] = test system: RXF 393; assay: Cytotoxicity against human RXF393 cells assessed as cell growth at 10^-5 M after 48 hrs by SRB assay; type: functional; details: RXF 393, 48 h, read-out: Activity; summary of the method: as §1
[26] = test system: OVCAR-5; assay: Cytotoxicity against human OVCAR5 cells assessed as cell growth at 10^-5 M after 48 hrs by SRB assay; type: functional; details: OVCAR-5, 48 h, read-out: Activity; summary of the method: as §1
[27] = test system: Rattus norvegicus; assay: Antiinflammatory activity in albino rat assessed as inhibition of carrageenan-induced paw edema at 0.28 mmol/kg, po after 5 hrs relative to control; type: functional; summary of the method: as §4
[28] = test system: HCT-15; assay: Cytotoxicity against human HCT15 cells assessed as cell growth at 10^-5 M after 48 hrs by SRB assay; type: functional; details: HCT-15, 48 h, read-out: Activity; summary of the method: as §1
[29] = test system: COLO 205; assay: Cytotoxicity against human COLO205 cells assessed as cell growth at 10^-5 M after 48 hrs by SRB assay; type: functional; details: COLO 205, 48 h, read-out: Activity; summary of the method: as §1
[30] = test system: Rattus norvegicus; assay: Antiinflammatory activity in albino rat assessed as inhibition of carrageenan-induced paw edema at 0.28 mmol/kg, po after 4 hrs relative to control; type: functional; summary of the method: as §4

`CCn1c(SC/C(=N/O)c2ccccc2)nnc1-c1ccc(OC)c(OC)c1` gave a growth at 10 µM [1] of 108%, a growth at 10 µM [2] of 96.3% and a growth at 10 µM [3] of 104%. For the same compound, the Activity [4] was 0.13 mol/mol, the growth at 10 µM [5] was 116% and the growth at 10 µM [6] was 95.7%. It also gave an Activity [7] of 0.24 mol/mol, an inhibition in vivo at 280 µmol/kg [8] of 61% and a growth at 10 µM [9] of 93%. For the same compound, the growth at 10 µM [10] was 92.3%, the growth at 10 µM [11] was 106% and the growth at 10 µM [12] was 102%. For the same compound, the growth at 10 µM [13] was 105%, the growth at 10 µM [14] was 100% and the growth at 10 µM [15] was 99.6%. It also gave a growth at 10 µM [16] of 101%, an Activity [17] of 0.06 mol/mol and a growth at 10 µM [18] of 106%. The growth at 10 µM [19] was 97.6%, the growth at 10 µM [20] was 107% and the growth at 10 µM [21] was 92.6%. For the same compound, the UI [22] was 1.58, the Activity [23] was 0.2 mol/mol and the growth at 10 µM [24] was 100%. For the same compound, the growth at 10 µM [25] was 114%, the growth at 10 µM [26] was 107% and the inhibition in vivo at 280 µmol/kg [27] was 71%. It also gave a growth at 10 µM [28] of 105%, a growth at 10 µM [29] of 93.5% and an inhibition in vivo at 280 µmol/kg [30] of 82%.
